Assay results taken from ChEMBL document CHEMBL3425424, “Anti-inflammatory coumarin and benzocoumarin derivatives from Murraya alata” (J Nat Prod, 2015).

What was measured:
RAW264.7 [1] = experiment: Cytotoxicity against mouse RAW264.7 cells assessed as cell survival at 80 uM after 24 hrs by MTT assay; assay type: cell-based; conditions: raw264.7, 24 h
In short: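 Viability of RAW 264.7 murine macrophages was read by MTT assay. Cells were kept in DMEM with 10% FBS, 100 U/mL penicillin and 100 μg/mL streptomycin, humidified, 37 °C, 5% CO2.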

RAW264.7 [2] = experiment: Antiinflammatory activity against mouse RAW264.7 cells assessed as reduction of LPS-induced NO production after 24 hrs; assay type: functional, cell-based; conditions: RAW264.7, 24 h
In short: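 RAW 264.7 murine macrophages were grown in DMEM with 10% FBS, penicillin and streptomycin at 37 °C under 5% CO2. Cells were seeded at 1 × 10^5 per well and given 1.0 μg/mL LPS (E. coli 0111:B4) with or without compound for 24 h at 37 °C. Supernatant NO was read by Griess reagent (10 min, room temperature, dark) at OD 540 nm against a sodium nitrite standard curve. Indomethacin was the positive control; three parallel runs, mean ± SD.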

Row | SMILES | Activity (RAW264.7 [1]) | IC50 (RAW264.7 [2])
1 | COc1c(OC)c(CC(O)C(C)(C)O)c2oc(=O)ccc2c1OC (centres undefined) | Non-toxic | 12.4 µM
2 | COc1c(OC)c(CC=C(C)C)c2oc(=O)ccc2c1OC | Non-toxic | 12.4 µM
3 | C=C(C)C(O)C(OCC)c1c(OC)ccc2ccc(=O)oc12 (centres undefined) | Non-toxic | 43.3 µM
4 | COc1cc(OC)c2ccc(=O)oc2c1C/C=C(\C)C=O | Non-toxic | 28.3 µM
5 | C=C(C)/C=C\c1c(OC)cc(OC)c2ccc(=O)oc12 | Non-toxic | 14.5 µM
6 | COc1cc(OC)c2ccc(=O)oc2c1/C=C/C(C)C | Non-toxic | 20.5 µM
7 | C=C(C)[C@H](Cc1c(OC)ccc2ccc(=O)oc12)OO | Non-toxic | 12.4 µM
8 | C=C(C)[C@@H](O)Cc1c(OC)cc(OC)c2ccc(=O)oc12 | Non-toxic | 12.4 µM
9 | CC(C)=CCc1cc2ccc(=O)oc2c2c1OC(C)(C)C=C2 | Non-toxic | 12.4 µM
10 | COc1ccc2ccc(=O)oc2c1C(O)C(=O)C(C)C (centres undefined) | Non-toxic | 12.4 µM
11 | COc1cc(OC)c2ccc(=O)oc2c1CC=O | Non-toxic | 13.8 µM
12 | COc1cc2cc(C)ccc2c2oc(=O)ccc12 | Non-toxic | 12.4 µM
13 | COc1cc2c(c3oc(=O)ccc13)C=CC(C)(C)O2 | Non-toxic | 12.4 µM
14 | COc1ccc2c(c1)c(CC(=O)O)c(C)n2C(=O)c1ccc(Cl)cc1 [INDOMETHACIN] |  | 6.3 µM
15 | C=C(C)Cc1c(OC)cc(OC)c2ccc(=O)oc12 | Non-toxic | 12.4 µM
16 | COc1cc(OC)c2ccc(=O)oc2c1C[C@@H](O)C(C)(C)O | Non-toxic | 12.4 µM
17 | C=C(C)/C=C/c1c(OC)cc(OC)c2ccc(=O)oc12 | Non-toxic | 12.4 µM

Row | SMILES | Activity (RAW264.7 [1]) | IC50 (RAW264.7 [2])
18 | COc1ccc2ccc(=O)oc2c1C(=O)C(=O)C(C)C | Non-toxic | 
19 | COc1ccc2ccc(=O)oc2c1C(C=O)=C(C)C [MURRALONGIN] | Non-toxic | 12.4 µM
20 | C=C(C)[C@H](O)[C@H](O)c1c(OC)ccc2ccc(=O)oc12 (relative stereo) | Non-toxic | 12.4 µM
21 | C=C(C)[C@H](O)[C@H](OCC)c1c(OC)ccc2ccc(=O)oc12 | Non-toxic | 12.4 µM
22 | COc1c(OC)c(/C=C/C(C)(C)O)c2oc(=O)ccc2c1OC | Non-toxic | 12.4 µM
23 | COc1cc(OC)c2ccc(=O)oc2c1CC(C)(C)C(=O)O | Non-toxic | 12.4 µM
24 | COc1cc2cc(COC(=O)CC(C)C)ccc2c2oc(=O)ccc12 | Non-toxic | 9.1 µM
25 | COc1ccc2ccc(=O)oc2c1CC=C(C)C [OSTHOLE] | Non-toxic | 12.4 µM
26 | COc1ccc2ccc(=O)oc2c1 [HERNIARIN] | Non-toxic | 12.4 µM
27 | COc1cc(OC)c2ccc(=O)oc2c1C(=O)C(=O)C(C)C | Non-toxic | 12.4 µM
28 | CCOC(C)(C)[C@@H](O)Cc1c(OC)c(OC)c(OC)c2ccc(=O)oc12 | Non-toxic | 34.2 µM
29 | COc1cc(OC)c2ccc(=O)oc2c1/C=C/C(C)=O | Non-toxic | 6 µM
30 | CCOC(C)(C)C(O)Cc1c(OC)cc(OC)c2ccc(=O)oc12 (centres undefined) | Non-toxic | 31.9 µM
31 | COc1cc(OC)c2ccc(=O)oc2c1CC(C)(C)C=O | Non-toxic | 12.4 µM
32 | COc1cc(OC)c2ccc(=O)oc2c1CC(=O)C(C)C | Non-toxic | 20.6 µM
33 | COc1cc(OC)c2ccc(=O)oc2c1CC=C(C)C | Non-toxic | 33.1 µM
